Test results: ChEMBL document CHEMBL1949649, “5-sulfonyl-benzimidazoles as selective CB2 agonists-part 2” (Bioorg Med Chem Lett, 2012)
In brackets after ≈: the same amount, converted by molar mass. Activity calls are given as the source filed them. The rule behind the calls is not given here.

Key:
Rattus norvegicus [1] = experiment: Toxicity in rat chronic constriction injury-induced neuropathic pain model assessed as tolerance at 40 mg/kg/day, sc after 5 to 8 days; type: organism-based; set-up: route subcutaneous; settings: in vivo
Summary of the method: (§1)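 Chronic constriction injury of rats (n = 7 per group); daily subcutaneous dosing over repeated days, with morphine as comparator. Cold allodynia read as lifting on a cold plate at 0 °C for 4 min.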

Cannabinoid receptor 1 = Cannabinoid receptor 1 (Homo sapiens, UniProt P21554); experiment: Agonist activity at human CB1 receptor; type: functional
Sequence of Cannabinoid receptor 1 (P21554 whole entry): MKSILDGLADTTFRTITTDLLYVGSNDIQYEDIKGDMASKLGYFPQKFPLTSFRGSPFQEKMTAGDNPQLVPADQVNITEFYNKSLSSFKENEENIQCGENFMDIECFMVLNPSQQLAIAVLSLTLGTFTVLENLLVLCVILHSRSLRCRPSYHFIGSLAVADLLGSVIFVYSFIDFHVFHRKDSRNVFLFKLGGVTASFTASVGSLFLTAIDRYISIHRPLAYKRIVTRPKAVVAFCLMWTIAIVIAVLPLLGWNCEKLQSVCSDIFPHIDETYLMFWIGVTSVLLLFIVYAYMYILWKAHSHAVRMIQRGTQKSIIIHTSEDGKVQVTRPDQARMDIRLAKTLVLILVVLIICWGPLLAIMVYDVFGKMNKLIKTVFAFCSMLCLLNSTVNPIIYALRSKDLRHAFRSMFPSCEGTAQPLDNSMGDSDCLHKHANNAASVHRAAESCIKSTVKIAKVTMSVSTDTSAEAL

[2] = Drug metabolism in human liver microsomes after 15 mins; type: ADME, Microsome; settings: read-out: Drug metabolism
Cannabinoid receptor 2 = Cannabinoid receptor 2 (Homo sapiens, UniProt P34972); experiment: Agonist activity at human CB2 receptor; type: functional
Sequence of Cannabinoid receptor 2 (P34972 whole entry): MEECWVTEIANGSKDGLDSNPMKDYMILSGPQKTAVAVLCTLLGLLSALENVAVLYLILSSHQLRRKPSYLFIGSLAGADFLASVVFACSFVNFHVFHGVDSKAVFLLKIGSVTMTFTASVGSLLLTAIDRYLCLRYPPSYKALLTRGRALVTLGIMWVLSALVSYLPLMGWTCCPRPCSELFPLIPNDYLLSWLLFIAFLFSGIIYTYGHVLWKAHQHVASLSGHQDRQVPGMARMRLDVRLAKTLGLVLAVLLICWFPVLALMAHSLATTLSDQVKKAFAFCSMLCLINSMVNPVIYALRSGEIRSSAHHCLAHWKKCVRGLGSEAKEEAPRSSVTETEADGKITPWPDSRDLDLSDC

Rattus norvegicus [3] = experiment: Toxicity in rat up to 40 mg/kg, ip by modified tetrad test; type: organism-based; set-up: dose 40 mg/kg, route intraperitoneal; settings: in vivo
[4] = Lipophilicity, Log P of the compound; type: physicochemical; settings: octanol/water
[5] = Solubility of the compound in water; type: physicochemical
[6] = Drug metabolism in human liver microsomes at 5 uM after 60 mins; type: ADME, Microsome; settings: read-out: Drug metabolism
Summary of the method: (§2)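 Test compound incubated at 5 µM with liver microsomes (human, rat, mouse or dog) for 60 min; read-out is % of compound metabolised.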

[7] = Drug metabolism in rat liver microsomes at 5 uM after 60 mins; type: ADME, Microsome; settings: read-out: Drug metabolism; summary of the method: as §2
[8] = Drug metabolism in mouse liver microsomes at 5 uM after 60 mins; type: ADME, Microsome; settings: read-out: Drug metabolism; summary of the method: as §2
[9] = Drug metabolism in dog liver microsomes at 5 uM after 60 mins; type: ADME, Canis lupus familiaris, Microsome; settings: read-out: Drug metabolism; summary of the method: as §2
[10] = Clearance in Sprague-Dawley rat at 2.5 mg/kg, iv and 10 mg/kg, po; type: ADME, organism-based; settings: in vivo
[11] = Volume of distribution in Sprague-Dawley rat at 2.5 mg/kg, iv and 10 mg/kg, po; type: ADME, organism-based; settings: in vivo
[12] = Half life in Sprague-Dawley rat at 2.5 mg/kg, iv; type: ADME, organism-based; set-up: dose 2.5 mg/kg, route intravenous; settings: in vivo
[13] = Half life in Sprague-Dawley rat at 10 mg/kg, po; type: ADME, organism-based; set-up: dose 10 mg/kg, route oral; settings: in vivo
[14] = Absolute oral bioavailability in Sprague-Dawley rat at 10 mg/kg; type: ADME, organism-based; settings: in vivo
[15] = Ratio drug uptake in brain to plasma of Sprague-Dawley rat at 2.5 mg/kg, iv and 10 mg/kg, po; type: ADME, organism-based; settings: read-out: BPR
Summary of the method: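 Rat tissue distribution study; brain and plasma levels compared as brain/plasma ratio.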

[16] = Clearance in Beagle dog at 1 mg/kg, iv and 5 mg/kg, po; type: ADME, organism-based, Canis lupus familiaris; settings: in vivo
Summary of the method: (§3)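 Beagle dogs dosed at 1 mg/kg iv and 5 mg/kg po; plasma kinetics give clearance, volume of distribution, iv and po half-life, and absolute oral bioavailability.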

[17] = Volume of distribution in Beagle dog at 1 mg/kg, iv and 5 mg/kg, po; type: ADME, organism-based, Canis lupus familiaris; settings: in vivo; summary of the method: as §3
[18] = Half life in Beagle dog at 1 mg/kg, iv; type: ADME, organism-based, Canis lupus familiaris; set-up: dose 1 mg/kg, route intravenous; settings: in vivo; summary of the method: as §3
[19] = Half life in Beagle dog at 5 mg/kg, po; type: ADME, organism-based, Canis lupus familiaris; set-up: dose 5 mg/kg, route oral; settings: in vivo; summary of the method: as §3
[20] = Absolute oral bioavailability in Beagle dog at 5 mg/kg; type: ADME, organism-based, Canis lupus familiaris; settings: in vivo; summary of the method: as §3
Rattus norvegicus [21] = experiment: Antinociceptive activity in rat at 10 mg/kg by hot plate method; type: functional, organism-based; set-up: dose 10 mg/kg
Rattus norvegicus [22] = experiment: Antinociceptive activity in rat at 10 mg/kg by tail withdrawal reflex test; type: functional, organism-based; set-up: dose 10 mg/kg
Rattus norvegicus [23] = experiment: Antinociceptive activity in rat at 10 mg/kg by paw flick test; type: functional, organism-based; set-up: dose 10 mg/kg
Rattus norvegicus [24] = species: Rattus norvegicus; experiment: Antihyperalgesic activity against Freund's adjuvant-induced thermal hyperalgesia in rat; type: functional, organism-based
Rattus norvegicus [25] = species: Rattus norvegicus; experiment: Antihyperalgesic activity against carrageenan-induced thermal hyperalgesia in rat; type: functional, organism-based
Rattus norvegicus [26] = experiment: Antiallodynic activity in rat chronic constriction injury-induced neuropathic pain model assessed as reversal of pain response at 40 mg/kg/day, sc; type: functional, organism-based; summary of the method: as §1
Rattus norvegicus [27] = experiment: Antiallodynic activity in rat chronic constriction injury-induced neuropathic pain model assessed as reversal of pain response at 40 mg/kg/day, sc after 12 days; type: functional, organism-based; summary of the method: as §1
Mus musculus = experiment: Antiinflammatory activity in mouse EAE model of multiple sclerosis assessed as delay in neurological signs of autoimmune encephalomyelitis disease progression at 40 mg/kg/day, po administered from day 8 to day 16; type: functional, organism-based
Summary of the method: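 Mice with experimental autoimmune encephalomyelitis given chronic oral dosing at 40 mg/kg; neurological signs scored as EAE disease scores over time.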

[28] = Solubility of the compound in 10% cyclodextrin
Rattus norvegicus [29] = experiment: Toxicity in rat assessed as decrease in body temperature at 10 mg/kg, ip by modified tetrad test; type: organism-based; set-up: dose 10 mg/kg, route intraperitoneal; settings: in vivo
Rattus norvegicus [30] = experiment: Toxicity in rat assessed as appearance of flat body posture at 2.5 mg/kg, ip by modified tetrad test; type: organism-based; set-up: dose 2.5 mg/kg, route intraperitoneal; settings: in vivo

For `CN1CC[C@]23c4c5ccc(O)c4O[C@H]2[C@@H](O)C=C[C@H]3[C@H]1C5` [MORPHINE], the Activity (Rattus norvegicus [1]) was “Non-toxic”.
Work on `COC(=O)N1CCC(Cn2c(C(C)(C)C)nc3cc(S(=O)(=O)CCCC(F)(F)F)ccc32)CC1` yielded an EC50 (Cannabinoid receptor 1) greater than 10000 nM and a metabolised at 0.25 h [2] of 54%.
In the case of `CC(C)(C)c1nc2cc(S(=O)(=O)CCCC(F)(F)F)ccc2n1CC1CCNCC1`, the EC50 (Cannabinoid receptor 2) is reported as 240 nM and the EC50 (Cannabinoid receptor 1) is reported as greater than 10000 nM.
`CCC(=O)N1CCC(Cn2c(C(C)(C)C)nc3cc(S(=O)(=O)CCCC(F)(F)F)ccc32)CC1` gave an EC50 (Cannabinoid receptor 1) greater than 10000 nM and a metabolised at 0.25 h [2] of 4%.
`COCCCNc1cc(S(=O)(=O)c2ccc3c(c2)nc(C(C)(C)C)n3CC2CCOCC2)ccn1` gave an EC50 (Cannabinoid receptor 2) of 0.8 nM and a metabolised at 0.25 h [2] of 99%.
Work on `COCCS(=O)(=O)c1ccc2c(c1)nc(C(C)(C)C)n2CC1CCN(C(C)=O)CC1` yielded an EC50 (Cannabinoid receptor 1) greater than 10000 nM.
For `CCS(=O)(=O)c1ccc2c(c1)nc(C(C)(C)C)n2CC1CCN(C(C)=O)CC1`, the EC50 (Cannabinoid receptor 2) was 8.4 nM, the EC50 (Cannabinoid receptor 1) was greater than 10000 nM and the metabolised at 0.25 h [2] was 13%.
For `COCCOc1cc(S(=O)(=O)c2ccc3c(c2)nc(C(C)(C)C)n3CC2CCOCC2)ccn1`, the EC50 (Cannabinoid receptor 2) was 1.3 nM and the metabolised at 0.25 h [2] was 53%.
Compound `CC(=O)N1CCC(Cn2c(C(C)(C)C)nc3cc(S(=O)(=O)c4nccs4)ccc32)CC1` has an EC50 (Cannabinoid receptor 2) of 7.7 nM, an EC50 (Cannabinoid receptor 1) of 3430 nM and a metabolised at 0.25 h [2] of 9%. For the same compound, the Activity (Rattus norvegicus [3]) was “Non-toxic”, the logP [4] was 1.9 and the solubility [5] was 20 µg/mL (≈ 0.0434 mM). The metabolised at 1 h, 5 µM [6] was 12%, the metabolised at 1 h, 5 µM [7] was 0% and the metabolised at 1 h, 5 µM [8] was 6%. It also gave a metabolised at 1 h, 5 µM [9] of 0%, a clearance [10] of 53.3 mL/min/kg and a Vd [11] of 1.3 L/kg. For the same compound, the half-life [12] was 3.5 h, the half-life [13] was 3.1 h and the bioavailability [14] was 35%. The Kp [15] was 0.05, the clearance [16] was 11.7 mL/min/kg and the Vd [17] was 3.7 L/kg. For the same compound, the half-life [18] was 4 h, the half-life [19] was 5 h and the bioavailability [20] was 100%. The Activity (Rattus norvegicus [21]) was “inactive”, the Activity (Rattus norvegicus [22]) was “inactive” and the Activity (Rattus norvegicus [23]) was “inactive”. The Activity (Rattus norvegicus [24]) was “inactive”, the Activity (Rattus norvegicus [25]) was “inactive” and the Activity (Rattus norvegicus [26]) was “Active”. For the same compound, the Activity (Rattus norvegicus [27]) was “Active”, the Activity (Mus musculus) was “Active” and the solubility [28] was 8000 µg/mL (≈ 17.4 mM).
In the case of `CC(C)(C)c1nc2cc(S(=O)(=O)CC3CC3)ccc2n1CC1CCN(C=O)CC1`, the EC50 (Cannabinoid receptor 1) is reported as 2510 nM and the metabolised at 0.25 h [2] is reported as 16%.
`COCCCOc1cc(S(=O)(=O)c2ccc3c(c2)nc(C(C)(C)C)n3CC2CCOCC2)ccn1` gave an EC50 (Cannabinoid receptor 2) of 0.5 nM and a metabolised at 0.25 h [2] of 100%.
Work on `CC(C)(C)c1nc2cc(S(=O)(=O)CC3CC3)ccc2n1CC1CCS(=O)(=O)CC1` yielded an EC50 (Cannabinoid receptor 2) of 8.4 nM, an EC50 (Cannabinoid receptor 1) of 2680 nM and a metabolised at 0.25 h [2] of 2%.
For `CC(C)(C)c1nc2cc(S(=O)(=O)CCCC(F)(F)F)ccc2n1CC1CCOCC1`, the EC50 (Cannabinoid receptor 2) was 1.1 nM, the EC50 (Cannabinoid receptor 1) was 320 nM and the metabolised at 0.25 h [2] was 36%. For the same compound, the Activity (Rattus norvegicus [29]) was “Toxic” and the Activity (Rattus norvegicus [30]) was “Toxic”.
With `CC(=O)NCCCCCc1cc(S(=O)(=O)c2ccc3c(c2)nc(C(C)(C)C)n3CC2CCOCC2)ccn1` the EC50 (Cannabinoid receptor 2) was 5.6 nM, the EC50 (Cannabinoid receptor 1) was greater than 10000 nM and the metabolised at 0.25 h [2] was 86%.
With `CC(=O)N1CCC(Cn2c(C(C)(C)C)nc3cc(S(=O)(=O)CCCC(F)(F)F)ccc32)CC1` the EC50 (Cannabinoid receptor 2) was 13 nM, the EC50 (Cannabinoid receptor 1) was greater than 10000 nM and the metabolised at 0.25 h [2] was 17%.
